Data on six compounds can be found in ChEMBL document CHEMBL1133845, “N-propargyl-2-alkynylbenzothiazolium aza-enediynes: role of the 2-alkynylbenzothiazolium functionality in DNA cleavage” (Bioorg Med Chem Lett, 2001).

This assay is described as follows: Normalized percent cleavage of DNA from cleavage reactions (20 h) containing 100 μM compound and 50 μM (bp) supercoiled DNA at pH 9.0 in 20 mM TRIS buffer. The procedure, abridged:
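Supercoiled ΦX174 DNA (50 μM bp) incubated with 100 μM compound in 20 mM TRIS, pH 9, for 20 h at 37 °C. Relaxed circular (Form II) and linear (Form III) DNA resolved on agarose gel and expressed as normalized percent cleavage. Mean ± SD over separate determinations.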

Molecules are shown by their SMILES.

Compound `C[n+]1c(C#Cc2ccccc2)sc2ccccc21` returned a DNA cleavage of 48%.
For the compound `C(#Cc1nc2ccccc2s1)c1ccccc1`, the DNA cleavage was 0%.
In the case of `C#CC[n+]1c(C#C[Si](C(C)C)(C(C)C)C(C)C)sc2ccccc21`, the DNA cleavage was 7%.
`C#CC[n+]1c(C#Cc2ccc(C)cc2)sc2ccccc21` gave a DNA cleavage of 42%.
Turning to `C#CC[n+]1c(C#Cc2ccccc2)sc2ccccc21`, the DNA cleavage was 40%.
On to `C#CC[n+]1c(C#C[Si](C)(C)C)sc2ccccc21`, for which the DNA cleavage was 33%.
